# Results of several laboratories.
# Compare with care: the assays were run in different laboratories.
# Target: Phosphatidylinositol 4-phosphate 5-kinase type-1 alpha (PIP5K1A, Homo sapiens, UniProt Q99755)
Compound,effect on,action,method,tested at,quantity,result
COc1ccc2[nH]c3c4[nH]c5ccc(OC)cc5c4c4c(c3c2c1)C(=O)NC4=O,binding,,,1 µM,remaining binding,100%
C[C@]1(O)CCCN(c2nc(Nc3ccc(S(=O)(=O)N[C@H]4CC[C@H](CN5CCN(c6ccc(C7CCC(=O)NC7=O)cc6F)CC5)CC4)cc3F)ncc2C(F)(F)F)C1 (stereo partly shown),binding,,competition with immobilised ligand,1 µM,remaining binding,94%
CN1CCN(C(=O)c2ccc(NC(=O)Nc3ccc(N(C)c4ccnc(Nc5ccc(CS(C)(=O)=O)cc5)n4)cc3)cc2)CC1,binding,,,1 µM,remaining binding,9.3%
C[C@]1(O)CCCN(c2nc(Nc3ccc(S(=O)(=O)N[C@H]4CC[C@H](CN5CCN(c6ccc(C7CCC(=O)NC7=O)cc6F)CC5)CC4)cc3Cl)ncc2C(F)(F)F)C1 (stereo partly shown),binding,,competition with immobilised ligand,1 µM,remaining binding,93%
C=CC(=O)N1CCC([C@@H]2CCNc3c(C(N)=O)c(-c4ccc(Oc5ccccc5)cc4)nn32)CC1,enzyme activity,inhibitor,,1 µM,inhibition,16%
COc1ccc2oc(-c3ccc4nc(N)oc4c3)c/c(=N\c3ccccc3NC(=O)CCN)c2c1,binding,,,1 µM,remaining binding,95%
CCCCC(=O)Nc1ccc(-c2ccc3ncn(CCC)c(=O)c3c2)cn1,binding,,competition with immobilised ligand,0.5 µM,remaining binding,100%
CC#CC(=O)N1CCC[C@H]1c1nc(-c2ccc(C(=O)Nc3ccccn3)cc2)c2c(N)nccn12,enzyme activity,inhibitor,,1 µM,inhibition,12%
C1=C/COCc2cc(ccc2OCCN2CCCC2)Nc2nccc(n2)-c2cccc(c2)COC/1,binding,,,0.1 µM,remaining binding,20%
CC(C)S(=O)(=O)c1ccc2nccc(Nc3ccc4sc(C5CCCC5)nc4c3)c2c1,enzyme activity,inhibitor,,1 µM,activity vs control,104%
